Source: ChEMBL document CHEMBL4732164, “Structure-Based Design of Potent Selective Nanomolar Type-II Inhibitors of Glycogen Synthase Kinase-3β” (J Med Chem, 2021)
The source made the active and inactive calls. No cut-off for these calls is given here.

Tests used:
[1] = target: T1, Glycogen synthase kinase-3 beta (Homo sapiens, UniProt P49841); test: Inhibition of recombinant human GSK-3beta using phosphorylated polypeptide as substrate incubated for 30 mins in presence of ATP by kinase-glo luminescence assay
Summary of the method: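 Buffer is 50 mM HEPES pH 7.5, 1 mM EDTA, 1 mM EGTA, 15 mM magnesium acetate. Runs 30 min at 30 °C; luminescence read 10 min after reagent. Inhibition is relative to no-inhibitor maximal activity.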
Target sequence in this assay (P49841 whole entry): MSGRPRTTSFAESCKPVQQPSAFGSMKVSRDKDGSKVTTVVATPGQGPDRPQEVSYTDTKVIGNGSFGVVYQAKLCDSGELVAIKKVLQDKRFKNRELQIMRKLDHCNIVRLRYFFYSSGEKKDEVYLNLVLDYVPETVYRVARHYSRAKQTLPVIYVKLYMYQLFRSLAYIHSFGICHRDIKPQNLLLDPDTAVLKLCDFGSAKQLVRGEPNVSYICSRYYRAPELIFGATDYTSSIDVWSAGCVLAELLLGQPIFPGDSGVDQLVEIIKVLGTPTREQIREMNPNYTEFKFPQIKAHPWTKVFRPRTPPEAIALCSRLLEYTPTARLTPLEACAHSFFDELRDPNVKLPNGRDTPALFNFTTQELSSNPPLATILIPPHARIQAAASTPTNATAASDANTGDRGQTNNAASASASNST

[2] = target: T1, Glycogen synthase kinase-3 beta; test: Inhibition of recombinant human GSK-3beta at 50 uM using phosphorylated polypeptide as substrate incubated for 30 mins in presence of ATP by kinase-glo luminescence assay relative to control
Summary of the method: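 Kinase-Glo luminescence: 20 ng enzyme with test compound (DMSO ≤1% final), 25 μM substrate, 1 μM ATP. Buffer is 50 mM HEPES pH 7.5, 1 mM EDTA, 1 mM EGTA, 15 mM magnesium acetate. Runs 30 min at 30 °C; luminescence read 10 min after reagent. Inhibition is relative to no-inhibitor maximal activity.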
Target sequence in this assay (P49841 whole entry, looked up): as the sequence (P49841 whole entry) above

[3] = Inhibition of Ustilago maydis GSK-3beta using Ser/Thr 6 peptide as substrate preincubated for 60 mins followed by ATP and substrate addition and measured after 45 mins by Z'lyte assay; parameters: species or system Mycosarcoma maydis
SH-SY5Y = test: Neuroprotective activity against OA-induced neuronal injury in human SH-SY5Y cells assessed as reduction in cell death at 0.1 to 10 uM pre-incubated for 1 hrs followed by OA addition measured after 24 hrs by MTT assay; format: functional, cell-based; settings: dose 0.1-10 µM
Summary of the method: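 SH-SY5Y cells (DMEM, 10% FBS, 1% pen/strep, 37 °C, 5% CO2) seeded at 60,000/well and grown 48 h. Compound (0.1, 0.5, 1, 5, 10 μM) added 1 h before okadaic acid at 30 nM, then 24 h. Viability by MTT (0.5 mg/mL, ≥4 h), formazan in DMSO, A595, as % control. Mean ± SEM, three independent experiments.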

[4] = target: Cyclin-dependent kinase 2 (Homo sapiens) (UniProt P24941); test: Inhibition of CDK2 (unknown origin) assessed as enzyme remaining activity at 5 uM relative to control
[5] = target: Cyclin-dependent kinase 5 (Homo sapiens) (UniProt Q00535); test: Inhibition of CDK5 (unknown origin) assessed as enzyme remaining activity at 5 uM relative to control
[6] = target: Cyclin-dependent kinase 9 (Homo sapiens) (UniProt P50750); test: Inhibition of CDK9 (unknown origin) assessed as enzyme remaining activity at 5 uM relative to control
[7] = target: Mitogen-activated protein kinase 3 (Homo sapiens) (UniProt P27361); test: Inhibition of ERK1 (unknown origin) assessed as enzyme remaining activity at 5 uM relative to control
[8] = target: Mitogen-activated protein kinase 1 (Homo sapiens) (UniProt P28482); test: Inhibition of ERK2 (unknown origin) assessed as enzyme remaining activity at 5 uM relative to control
Homo sapiens = species: Homo sapiens; test: Inhibition of PKA (unknown origin) assessed as enzyme remaining activity at 5 uM relative to control
[9] = target: RAC-alpha serine/threonine-protein kinase (Homo sapiens) (UniProt P31749); test: Inhibition of PKBalpha (unknown origin) assessed as enzyme remaining activity at 5 uM relative to control
[10] = target: Protein kinase C alpha type (Homo sapiens) (UniProt P17252); test: Inhibition of PKCalpha (unknown origin) assessed as enzyme remaining activity at 5 uM relative to control
[11] = target: Protein kinase C gamma type (Homo sapiens) (UniProt P05129); test: Inhibition of PKCgamma (unknown origin) assessed as enzyme remaining activity at 5 uM relative to control
[12] = target: Glycogen synthase kinase-3 alpha (Homo sapiens) (UniProt P49840); test: Inhibition of GSK3alpha (unknown origin) assessed as enzyme remaining activity at 5 uM relative to control
Chain of Glycogen synthase kinase-3 alpha (Homo sapiens) (P49840 2-483 limits assumed): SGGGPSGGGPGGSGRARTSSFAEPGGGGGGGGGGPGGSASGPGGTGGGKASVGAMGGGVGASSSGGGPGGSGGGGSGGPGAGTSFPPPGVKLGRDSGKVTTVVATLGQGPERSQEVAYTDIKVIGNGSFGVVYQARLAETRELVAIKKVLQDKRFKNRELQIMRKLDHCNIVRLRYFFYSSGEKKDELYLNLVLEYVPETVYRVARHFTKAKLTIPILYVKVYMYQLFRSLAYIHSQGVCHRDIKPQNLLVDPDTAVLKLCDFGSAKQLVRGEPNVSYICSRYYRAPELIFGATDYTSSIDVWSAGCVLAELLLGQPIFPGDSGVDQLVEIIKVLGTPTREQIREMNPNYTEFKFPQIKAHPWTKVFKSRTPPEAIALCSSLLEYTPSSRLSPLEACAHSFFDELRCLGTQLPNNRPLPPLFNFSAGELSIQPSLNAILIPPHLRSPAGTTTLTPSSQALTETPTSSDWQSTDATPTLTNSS

Chain of Mitogen-activated protein kinase 3 (Homo sapiens) (P27361 whole entry): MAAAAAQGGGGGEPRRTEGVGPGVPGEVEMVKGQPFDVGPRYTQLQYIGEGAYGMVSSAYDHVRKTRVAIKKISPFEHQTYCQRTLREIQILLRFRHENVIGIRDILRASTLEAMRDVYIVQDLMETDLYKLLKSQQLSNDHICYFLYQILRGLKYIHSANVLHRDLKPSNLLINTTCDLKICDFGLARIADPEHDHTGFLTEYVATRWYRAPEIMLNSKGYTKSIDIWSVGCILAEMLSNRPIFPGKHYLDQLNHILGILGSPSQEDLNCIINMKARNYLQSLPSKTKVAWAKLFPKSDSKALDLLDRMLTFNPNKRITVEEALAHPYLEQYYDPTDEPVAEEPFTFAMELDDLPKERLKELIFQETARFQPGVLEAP
Chain of RAC-alpha serine/threonine-protein kinase (Homo sapiens) (P31749 whole entry): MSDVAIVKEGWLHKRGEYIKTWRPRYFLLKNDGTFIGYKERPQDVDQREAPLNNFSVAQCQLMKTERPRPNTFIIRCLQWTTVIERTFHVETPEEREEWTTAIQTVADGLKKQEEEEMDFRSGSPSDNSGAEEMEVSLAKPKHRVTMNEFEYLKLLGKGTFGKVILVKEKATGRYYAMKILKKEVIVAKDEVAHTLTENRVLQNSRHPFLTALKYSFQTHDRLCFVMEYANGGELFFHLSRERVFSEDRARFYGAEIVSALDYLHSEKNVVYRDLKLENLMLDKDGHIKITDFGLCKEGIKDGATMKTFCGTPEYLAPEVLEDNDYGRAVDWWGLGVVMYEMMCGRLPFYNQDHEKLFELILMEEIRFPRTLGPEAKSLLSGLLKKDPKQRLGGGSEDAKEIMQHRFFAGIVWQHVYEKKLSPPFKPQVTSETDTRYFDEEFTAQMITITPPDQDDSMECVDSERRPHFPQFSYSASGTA
Chain of Mitogen-activated protein kinase 1 (Homo sapiens) (P28482 whole entry): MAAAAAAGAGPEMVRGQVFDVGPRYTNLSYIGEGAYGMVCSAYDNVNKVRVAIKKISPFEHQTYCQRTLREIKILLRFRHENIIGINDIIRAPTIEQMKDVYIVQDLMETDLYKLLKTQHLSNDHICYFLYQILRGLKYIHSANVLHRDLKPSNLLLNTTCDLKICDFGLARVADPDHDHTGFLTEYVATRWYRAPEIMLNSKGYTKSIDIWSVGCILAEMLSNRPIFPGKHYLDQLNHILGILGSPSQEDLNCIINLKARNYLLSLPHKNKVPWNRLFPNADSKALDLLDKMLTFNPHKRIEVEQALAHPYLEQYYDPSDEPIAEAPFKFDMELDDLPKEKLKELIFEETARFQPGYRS
Chain of Cyclin-dependent kinase 9 (Homo sapiens) (P50750 whole entry): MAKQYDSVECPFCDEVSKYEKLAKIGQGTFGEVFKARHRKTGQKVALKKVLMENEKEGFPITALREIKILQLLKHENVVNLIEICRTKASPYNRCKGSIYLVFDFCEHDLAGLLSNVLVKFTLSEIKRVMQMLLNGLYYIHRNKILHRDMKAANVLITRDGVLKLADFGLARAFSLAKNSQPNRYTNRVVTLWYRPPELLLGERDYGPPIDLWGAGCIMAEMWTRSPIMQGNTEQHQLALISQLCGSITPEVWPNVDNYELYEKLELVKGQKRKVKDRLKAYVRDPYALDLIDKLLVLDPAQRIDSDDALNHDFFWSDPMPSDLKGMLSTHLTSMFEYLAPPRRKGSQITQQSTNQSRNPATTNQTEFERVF
Chain of Cyclin-dependent kinase 5 (Homo sapiens) (Q00535 whole entry, looked up): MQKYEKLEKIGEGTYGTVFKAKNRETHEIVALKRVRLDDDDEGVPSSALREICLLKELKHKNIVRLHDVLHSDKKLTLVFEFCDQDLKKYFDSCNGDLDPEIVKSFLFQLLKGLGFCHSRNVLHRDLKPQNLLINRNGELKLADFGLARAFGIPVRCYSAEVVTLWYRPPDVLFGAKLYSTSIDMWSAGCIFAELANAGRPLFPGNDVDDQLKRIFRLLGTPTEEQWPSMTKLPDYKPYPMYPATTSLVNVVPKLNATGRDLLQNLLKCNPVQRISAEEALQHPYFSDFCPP

| Structure (SMILES) | IC50 [1] [µM] | inhibition [2] [%] | other results |
| --- | --- | --- | --- |
| COc1ccccc1-c1ccnc(N[C@H]2CO[C@H]3[C@@H]2OC[C@@H]3NC(=O)Nc2cccc(C(F)(F)F)c2)n1 | 27 |  |  |
| O=C(Nc1cccc(C(F)(F)F)c1)N[C@H]1CO[C@H]2[C@@H]1OC[C@@H]2OC(=O)Nc1ccc(Oc2ccccc2)cc1 | > 50 | 42 |  |
| CN(C)c1ccc(-c2ccnc(N[C@H]3CO[C@H]4[C@@H]3OC[C@@H]4NC(=O)Nc3cccc(C(F)(F)F)c3)n2)cc1 | 5.66 |  |  |
| Cc1ccc(-n2nc(C(C)(C)C)cc2NC(=O)Nc2ccc(OCCN3CCOCC3)c3ccccc23)cc1 [DORAMAPIMOD] |  |  | IC50 [3]: 1.06 µM |
| COc1ccc(-c2ccnc(N[C@H]3CO[C@H]4[C@@H]3OC[C@@H]4NC(=O)Nc3cccc(C(F)(F)F)c3)n2)cc1 | 9.75 |  |  |
| CC(C)(C)c1cc(NC(=O)Nc2ccc(Cl)cc2)n(-c2cccc(N)c2)n1 |  |  | IC50 [3]: 7.8 µM |
| COc1ccc(-c2ccnc(N[C@H]3CO[C@H]4[C@@H]3OC[C@@H]4NC(=O)Nc3ccccc3)n2)cc1 | 0.56 |  | Activity (SH-SY5Y): Active |
| O=C(Nc1cccc(C(F)(F)F)c1)N[C@H]1CO[C@H]2[C@@H]1OC[C@@H]2Nc1nccc(C2CCCC2)n1 | 11.9 |  |  |
| O=C(Nc1cccc2ccccc12)O[C@@H]1CO[C@H]2[C@@H]1OC[C@@H]2NC(=S)Nc1ccc(Cl)cc1 | > 50 | 39 |  |
| O=C(Nc1cccc(C(F)(F)F)c1)N[C@H]1CO[C@H]2[C@@H]1OC[C@H]2OC(=O)Nc1cccc2ccccc12 | > 50 | 35 |  |
| Cn1c(CO[C@H]2CN(Cc3c[nH]c4ccccc34)C[C@H]2F)nc2ccccc21 | > 50 | 14 |  |
| COc1ccccc1-c1ccnc(N[C@H]2CO[C@H]3[C@@H]2OC[C@@H]3NC(=O)Nc2cccc(C#N)c2)n1 | 6.08 |  | Activity (SH-SY5Y): inactive |
| O=C(Nc1cccc(C(F)(F)F)c1)N[C@H]1CO[C@H]2[C@@H]1OC[C@@H]2n1nnnc1-c1cccc(CN2CCCC2)c1 | > 50 | 7 |  |
| CC(=O)Nc1ccc(CN2C[C@@H](F)[C@@H](OCc3nc4cc(C)c(C)cc4[nH]3)C2)cc1 | > 50 | 2 |  |
| COc1ccc(-c2ccnc(N[C@H]3CO[C@H]4[C@@H]3OC[C@@H]4NC(=O)Nc3cccc(C#N)c3)n2)cc1 | 0.087 |  | Activity (SH-SY5Y): Active |
| Cn1cccc1C(=O)N1C[C@H](NC(=O)Nc2ccc(F)cc2F)C[C@@H]1C(=O)N[C@H](Cc1c[nH]c2ccccc12)C(N)=O | > 50 | 6 |  |
| COc1ccc(-c2ccnc(N[C@H]3CO[C@H]4[C@@H]3OC[C@@H]4NC(=O)Nc3cc(OC)cc(OC)c3)n2)cc1 | 0.421 |  | Activity (SH-SY5Y): Active |
| CCOC(=O)Cc1ccc(-n2nc(C(C)(C)C)cc2NC(=O)Nc2ccc(OCCN3CCOCC3)c3ccccc23)cc1 |  |  | IC50 [3]: 1.8 µM |
| O=C(c1ccccc1)N1C[C@@H](F)[C@@H](OCc2nc3cc(C(F)(F)F)ccc3[nH]2)C1 | > 50 | 7 |  |
| CC(C)(C)c1ccnc(N[C@H]2CO[C@H]3[C@@H]2OC[C@@H]3NC(=O)Nc2cccc(C(F)(F)F)c2)n1 | 14 |  |  |
| COc1ccc(C(=O)N2C[C@@H](F)[C@@H](OCc3nc4cc(C(F)(F)F)ccc4[nH]3)C2)cc1 | > 50 | 33 |  |
| O=C(Nc1cccc(C(F)(F)F)c1)O[C@@H]1CO[C@H]2[C@@H]1OC[C@@H]2Nc1nccc(-c2ccc3c(c2)OCO3)n1 | 1.08 |  | Activity (SH-SY5Y): inactive |
| COC(=O)c1ccc2c(c1)nc1n2[C@@H](CNC(=O)Nc2ccccc2)COC1 | > 50 | 1 |  |
| N#Cc1cccc(NC(=O)N[C@H]2CO[C@H]3[C@@H]2OC[C@@H]3Nc2nccc(-c3cccc(F)c3)n2)c1 | 2.08 |  | Activity (SH-SY5Y): Active |
| COC(=O)c1cccc(NC(=S)N[C@H]2CO[C@H]3[C@@H]2OC[C@H]3OC(=O)Nc2cccc(C(F)(F)F)c2)c1 | > 50 | 21 |  |

| Structure (SMILES) | IC50 [1] [µM] | inhibition [2] [%] | other results |
| --- | --- | --- | --- |
| Cc1ccc(-n2nc(C(C)(C)C)cc2NC(=O)Nc2ccc(OCCN3CCOCC3)cc2)cc1 |  |  | IC50 [3]: 10.3 µM |
| O=C(Nc1ccccc1)N[C@H]1CO[C@H]2[C@@H]1OC[C@@H]2Nc1nccc(-c2cccs2)n1 | 2.7 |  |  |
| O=C(Nc1cccc(C(F)(F)F)c1)N[C@H]1CO[C@H]2[C@@H]1OC[C@@H]2Nc1nccc(-c2ccco2)n1 | 2.95 |  |  |
| COc1ccc(-c2ccnc(N[C@H]3CO[C@H]4[C@@H]3OC[C@@H]4NC(=O)Nc3ccc(C(C)=O)cc3)n2)cc1 | 0.412 |  | Activity [4]: > 50%; Activity [5]: > 50%; Activity [6]: 33.8%; Activity [7]: > 50%; Activity [8]: > 50%; Activity (Homo sapiens): > 50%; Activity [9]: > 50%; Activity [10]: > 50%; Activity [11]: > 50%; Activity [12]: > 50%; Activity (SH-SY5Y): Active |
| CC(C)(C)c1cc(NC(=O)Nc2ccc(OCCN3CCOCC3)c3ccccc23)n(-c2cccc(N)c2)n1 |  |  | IC50 [3]: 1.1 µM |
| O=C(Nc1cccc(C(F)(F)F)c1)N[C@H]1CO[C@H]2[C@@H]1OC[C@@H]2Nc1nccc(-c2cccc(F)c2)n1 | 2.06 |  | Activity (SH-SY5Y): Active |
| Cc1cc2nc(CO[C@H]3CN(Cc4cccnc4)C[C@H]3F)[nH]c2cc1C | > 50 | 5 |  |
| O=C(Nc1cccc(C(F)(F)F)c1)O[C@@H]1CO[C@H]2[C@@H]1OC[C@@H]2NC(=S)Nc1ccc(Cl)cc1 | > 50 | 41 |  |
| CNC(=O)c1cc(Oc2ccc(NC(=O)Nc3ccc(Cl)c(C(F)(F)F)c3)cc2)ccn1 [SORAFENIB] |  |  | IC50 [3]: 0.71 µM |
| O=C(Nc1cccc2ccccc12)N[C@H]1CO[C@H]2[C@@H]1OC[C@H]2OC(=O)Nc1ccccc1 | > 50 | 21 |  |
| O=C(Nc1cccc(C(F)(F)F)c1)N[C@H]1CO[C@H]2[C@@H]1OC[C@@H]2Nc1nccc(-c2cccs2)n1 | 4.04 |  |  |
| CC(C)=CC(=O)N1CC(NC(=O)Nc2ccc(F)cc2F)CC1C(=O)N[C@H](Cc1c[nH]c2ccccc12)C(N)=O (stereo partly specified) | > 50 | 5 |  |
| COc1ccc2nc(CO[C@H]3CN(Cc4ccnc5ccccc45)C[C@H]3F)[nH]c2c1 | > 50 | 13 |  |
| Cc1nn(-c2ccccc2[N+](=O)[O-])c(C)c1[C@@H]1C=C[C@@H](NC(=O)Nc2cccc(C#N)c2)C1 | > 50 | 26 |  |
| CS(=O)(=O)c1ccc(CN2C[C@@H](F)[C@@H](OCc3nc4cc(C(F)(F)F)ccc4[nH]3)C2)cc1 | > 50 | 19 |  |
| O=C(O)CCCNC(=O)c1cc(Oc2ccc(NC(=O)Nc3ccc(Cl)c(C(F)(F)F)c3)cc2)ccn1 |  |  | IC50 [3]: 0.154 µM |
| N#Cc1ccc(CN2C[C@@H](F)[C@@H](OCc3nc4cc(C(F)(F)F)ccc4[nH]3)C2)cc1 | > 50 | 2 |  |
| O=C(c1ccncc1)N1C[C@@H](F)[C@@H](OCc2nc3ccc(F)cc3[nH]2)C1 | > 50 | 19 |  |
| Cn1sc(=O)n(Cc2ccccc2)c1=O |  |  | Activity (SH-SY5Y): Active |
| CNC(=O)c1cc(Oc2ccc(NC(=O)Nc3cc(C(F)(F)F)c(Cl)cc3OCCCC(=O)O)cc2)ccn1 |  |  | IC50 [3]: 0.057 µM |
| O=C(c1cccnc1)N1C[C@@H](F)[C@@H](OCc2nc3cc(C(F)(F)F)ccc3[nH]2)C1 | > 50 | 14 |  |
| CSCC(=O)N1C[C@@H](NC(=O)Nc2cccc(SC)c2)C[C@H]1C(=O)N[C@H](Cc1c[nH]c2ccccc12)C(N)=O | > 50 | 5 |  |
| CSc1cccc(NC(=O)NC2C[C@@H]3CCCN2CC3CN(C)c2ccccc2)c1 (stereo partly specified) | > 50 | 1 |  |
| CCNC(=O)N[C@H]1CO[C@H]2[C@@H]1OC[C@@H]2Nc1nccc(-c2ccc(OC)cc2)n1 | 0.117 |  | Activity (SH-SY5Y): Active |
